Measurements: ChEMBL document CHEMBL1122794, “[(Arylcarbonyl)oxy]propanolamines. 1. Novel beta-blockers with ultrashort duration of action” (J Med Chem, 1984)

Experiments:
[1] = t1/2 in canine liver; assay type: ADME, Canis lupus familiaris; details: dog
[2] = (§1) Selectivity determined by expression 10[pA2(atria) - pA2 (trachea)] in guinea pig; assay type: functional, Cavia porcellus
Canis familiaris [3] = organism: Canis familiaris; experiment: Time taken for 80% recovery at a dose of 10 microg (3-h infusion period); assay type: functional, organism-based; details: Canis lupus familiaris
Adrenergic receptor beta [4] = target: T1, Adrenergic receptor beta (Homo sapiens, UniProt P08588+P07550+P13945); experiment: In Vitro inhibition of the beta adrenergic receptor in guinea pig atria; assay type: tissue-based, Cavia porcellus; details: target entry is the homologue from another species
Adrenergic receptor beta [5] = target: T1, Adrenergic receptor beta; experiment: In vitro blocking of beta adrenergic receptor in guinea pig trachea; assay type: tissue-based, Cavia porcellus; details: target entry is the homologue from another species
[6] = T1/2 in canine blood; assay type: ADME, […], Canis lupus familiaris; details: dog
Method in brief: (§2)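 1 mL of solution containing 50 µg of compound was added to 1 mL of dog or human whole blood, or to 1 mL of 33% (w/v) canine liver homogenate. They were assayed by HPLC on a phenyl column with 60% acetonitrile/40% 0.05 M sodium phosphate (pH 6.6) and UV detection. Half-life was read graphically from concentration versus time.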

Canis familiaris [7] = organism: Canis familiaris; experiment: Percent inhibition of isoproterenol induced tachycardia at a dose of 10 microg (3-h infusion period); assay type: functional, Canis lupus familiaris
Canis familiaris [8] = organism: Canis familiaris; experiment: Time taken for 80% recovery at a dose of 20 microg (3-h infusion period); assay type: functional, organism-based; details: Canis lupus familiaris
[9] = Stability at pH 7.4 and 37 degree Celsius (after 18 h); assay type: physicochemical; details: buffer
Method in brief: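 Chemical stability was tested in pH 7.4 buffer at 37 °C. The percentage of parent compound remaining after 18 h of incubation was recorded.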

[10] = Time in which 1/2 of the initial amount disappeared in human blood.; assay type: ADME, organism-based; method in brief: as §2
Canis familiaris [11] = organism: Canis familiaris; experiment: Percent inhibition of isoproterenol induced tachycardia at a dose of 20 microg (3-h infusion period); assay type: functional, Canis lupus familiaris
Canis familiaris [12] = organism: Canis familiaris; experiment: Percent inhibition of isoproterenol induced tachycardia at a dose of 8 microg (3-h infusion period); assay type: functional, Canis lupus familiaris
Canis familiaris [13] = organism: Canis familiaris; experiment: Time taken for 80% recovery at a dose of 8 microg (3-h infusion period); assay type: functional, organism-based; details: Canis lupus familiaris
Method in brief: (§3)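 After the infusion ended, the time to 80% recovery of the blockade was recorded as duration of action. The listed dose is the average amount infused per minute over the 3-h period, in µg/(kg min).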

Canis familiaris [14] = organism: Canis familiaris; experiment: Percent inhibition of isoproterenol induced tachycardia at a dose of 182 microg (3-h infusion period); assay type: functional, Canis lupus familiaris
Canis familiaris [15] = organism: Canis familiaris; experiment: Time taken for 80% recovery at a dose of 182 microg (3-h infusion period); assay type: functional, organism-based; details: Canis lupus familiaris
[16] = Time in which 1/2 of the initial amount disappeared in canine blood; assay type: ADME, […], Canis lupus familiaris; details: dog; method in brief: as §2
[17] = Time in which 1/2 of the initial amount disappeared in canine liver; assay type: ADME, […], Canis lupus familiaris; details: dog; method in brief: as §2
[18] = target: Beta-2 adrenergic receptor (Cavia porcellus) (UniProt Q8K4Z4); experiment: In Vitro evaluation for […] selectivity in guinea pig
Chain of Beta-2 adrenergic receptor (Cavia porcellus) (Q8K4Z4 whole entry, looked up): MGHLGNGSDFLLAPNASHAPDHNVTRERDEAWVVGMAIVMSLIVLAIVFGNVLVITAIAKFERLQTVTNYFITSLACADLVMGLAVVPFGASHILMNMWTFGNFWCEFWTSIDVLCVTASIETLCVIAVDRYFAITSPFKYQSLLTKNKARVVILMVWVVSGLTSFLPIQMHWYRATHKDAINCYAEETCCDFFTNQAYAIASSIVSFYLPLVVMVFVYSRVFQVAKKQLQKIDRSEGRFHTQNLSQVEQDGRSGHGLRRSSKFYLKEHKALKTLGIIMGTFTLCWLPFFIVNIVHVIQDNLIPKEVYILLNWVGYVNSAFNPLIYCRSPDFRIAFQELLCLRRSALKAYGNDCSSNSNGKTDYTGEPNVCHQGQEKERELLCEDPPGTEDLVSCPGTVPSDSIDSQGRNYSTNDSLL
Method in brief: (§4)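 Selectivity index calculated as 10^[pA2(atria) − pA2(trachea)] from pA2 values measured in isolated guinea pig atria and trachea. A minus sign denotes β2 selectivity.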

[19] = as §1; assay type: functional, Cavia porcellus; method in brief: as §4; remark: listed apart in the source
Canis familiaris [20] = organism: Canis familiaris; experiment: Time taken for 80% recovery at a dose of 172 microg (3-h infusion period); assay type: functional, organism-based; details: Canis lupus familiaris
Canis familiaris [21] = organism: Canis familiaris; experiment: Percent inhibition of isoproterenol induced tachycardia at a dose of 23 microg (3-h infusion period); assay type: functional, Canis lupus familiaris
Canis familiaris [22] = organism: Canis familiaris; experiment: Time taken for 80% recovery at a dose of 23 microg (3-h infusion period); assay type: functional, organism-based; details: Canis lupus familiaris
[23] = Time in which 1/2 of the initial amount disappeared in human blood; assay type: ADME, organism-based; method in brief: as §2
Canis familiaris [24] = organism: Canis familiaris; experiment: Percent inhibition of isoproterenol induced tachycardia at a dose of 3.3 microg (3-h infusion period); assay type: functional, Canis lupus familiaris
Canis familiaris [25] = organism: Canis familiaris; experiment: Time taken for 80% recovery at a dose of 3.3 microg (3-h infusion period); assay type: functional, organism-based; details: Canis lupus familiaris
Canis familiaris [26] = organism: Canis familiaris; experiment: Percent inhibition of isoproterenol induced tachycardia at a dose of 128 microg (3-h infusion period) / 85 kg min (40-min infusion model); assay type: functional, Canis lupus familiaris
Canis familiaris [27] = organism: Canis familiaris; experiment: Time taken for 80% recovery at a dose of 128 microg (3-h infusion period) / 85 kg min (40-min infusion model); assay type: functional, organism-based; details: Canis lupus familiaris
Canis familiaris [28] = organism: Canis familiaris; experiment: Time taken for 80% recovery at a dose of 1.1 microg (3-h infusion period); assay type: functional, organism-based; details: Canis lupus familiaris
Adrenergic receptor beta [29] = target: T1, Adrenergic receptor beta; experiment: In vitro beta adrenergic receptor blocking in guinea pig trachea; assay type: tissue-based, Cavia porcellus; details: target entry is the homologue from another species
Canis familiaris [30] = organism: Canis familiaris; experiment: Percent inhibition of isoproterenol induced tachycardia at a dose of 1.1 microg (3-h infusion period); assay type: functional, Canis lupus familiaris
Canis familiaris [31] = organism: Canis familiaris; experiment: Percent inhibition of isoproterenol induced tachycardia at a dose of 70 microg (3-h infusion period); assay type: functional, Canis lupus familiaris
Canis familiaris [32] = organism: Canis familiaris; experiment: Time taken for 80% recovery at a dose of 70 microg (3-h infusion period); assay type: functional, organism-based; details: Canis lupus familiaris; method in brief: as §3

| half-life [1] [min] | pA2 (Adrenergic receptor beta [4]) | pA2 (Adrenergic receptor beta [5]) | half-life [6] [min] | SMILES | Selectivity [2] | other results |
| --- | --- | --- | --- | --- | --- | --- |
| 10 | 6.8 | 8 | 30 | CC(C)(C)NCC(O)COC(=O)c1ccccc1F (configuration not stated) | -16 | Recovery time (Canis familiaris [8]): 17 min; remaining at 18 h [9]: 98%; half-life [10]: 1.6 min; Inhibition (Canis familiaris [11]): 60% |
| – | 6.2 | 6.3 | – | CC(C)(C)NCC(O)COC(=O)c1ccc(C=O)cc1 (configuration not stated) | – | half-life [16]: 14 min; half-life [17]: 1 min; Selectivity [18]: 1 |
| – | 6.6 | 6.5 | – | CC(C)(C)NCC(O)COC(=O)c1ccc([N+](=O)[O-])cc1Cl (configuration not stated) | 1 | Inhibition (Canis familiaris [21]): 85%; Recovery time (Canis familiaris [22]): > 60 min |
| 66 | 7.3 | 8 | 16 | CC(C)(C)NCC(O)COC(=O)c1ccc(F)cc1 (configuration not stated) | -5 | half-life [23]: 11.5 min |
| 3.5 | – | – | 20 | CC(C)C(=O)NCC(C)(C)NCC(O)COC(=O)c1ccccc1F (configuration not stated) | – | Inhibition (Canis familiaris [24]): 62%; Recovery time (Canis familiaris [25]): 22 min |
| 20 | 6.8 | 7.7 | 7.3 | CC(C)(C)NCC(O)COC(=O)c1ccccc1 (configuration not stated) | -8 | Inhibition (Canis familiaris [31]): 65%; Recovery time (Canis familiaris [32]): > 60 min; remaining at 18 h [9]: 99%; half-life [10]: 5.3 min |

Second part, the compound before the results:

| SMILES | half-life [1] [min] | pA2 (Adrenergic receptor beta [4]) | pA2 (Adrenergic receptor beta [5]) | half-life [6] [min] | Selectivity [2] | other results |
| --- | --- | --- | --- | --- | --- | --- |
| CC(C)(CNC(=O)Cc1ccccc1)NCC(O)COC(=O)c1ccccc1F (configuration not stated) | 25 | 7.4 | 8.1 | 6 | -5 | Recovery time (Canis familiaris [3]): 19 min; Inhibition (Canis familiaris [7]): 68% |
| CC(C)(CNC(=O)C1CCCCC1)NCC(O)COC(=O)c1ccccc1F (configuration not stated) | – | 7.7 | 7.2 | – | 3 | Inhibition (Canis familiaris [12]): 61%; Recovery time (Canis familiaris [13]): 12 min |
| CC(C)NCC(O)COC(=O)c1ccc2ccccc2c1 (configuration not stated) | – | 6.4 | 6.6 | – | -2 | Inhibition (Canis familiaris [14]): 54%; Recovery time (Canis familiaris [15]): > 60 min |
| CCCOc1ccccc1C(=O)OCC(O)CNC(C)C (configuration not stated) | – | 6.6 | 7.1 | – | – | Selectivity [19]: -3.5; Recovery time (Canis familiaris [20]): > 60 min |
| CC(C)NCC(O)COC(=O)c1ccccc1 (configuration not stated) | 8 | 6.3 | 7.2 | 6.8 | -7 | Inhibition (Canis familiaris [26]): 63%; Recovery time (Canis familiaris [27]): 26 min; half-life [10]: 2.3 min |
| CC(C)(CNC(=O)N1CCOCC1)NCC(O)COC(=O)c1ccccc1F (configuration not stated) | – | 8.5 | – | – | 2 | Recovery time (Canis familiaris [28]): > 60 min; pA2 (Adrenergic receptor beta [29]): 8.2; Inhibition (Canis familiaris [30]): 81% |
